Legend:
Assay type in all cases: functional
OVCAR-4 = assay: Antitumor activity against human OVCAR4 cells
Summary of the method: (§1)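 Run by the NCI in its in vitro disease-oriented screen of about 60 human tumour cell lines. For each line it reports pGI50 (50% net growth inhibition), pTGI (total growth inhibition) and pLC50 (50% net cell death), each as –log molar concentration. Where an effect was not reached within the tested range, the highest tested concentration was used.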

HOP-92 = assay: Antitumor activity against human HOP92 cells; summary of the method: as §1
T47D = assay: Antitumor activity against human T47D cells
Summary of the method: (§2)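 NCI 60-cell-line screen. Parameters were GI50 (50% net growth inhibition), TGI and LC50, each reported as –log molar concentration. Where an effect was not reached within the tested range, the highest tested concentration was used in the calculation.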

SNB-19 = assay: Antitumor activity against human SNB19 cells; summary of the method: as §1
SK-MEL-28 = assay: Antitumor activity against human SKMEL28 cells; summary of the method: as §1
CAKI-1 = assay: Antitumor activity against human CAKI1 cells; summary of the method: as §1
UACC-257 = assay: Antitumor activity against human UACC257 cells; summary of the method: as §2
CCRF-CEM [1] = assay: Growth inhibition of human vinblastine-resistant CEM cells after 72 hrs by MTT assay
Summary of the method: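 Growth inhibition by MTT after 72 h incubation. Resistant sublines: LoVoDoxo and MCF-7 MDR were kept in 0.1 µg/mL doxorubicin; CEMVbl-100 was selected against vinblastine. GI50 given as mean ± SEM of three independent experiments. Resistance index is resistant-line GI50 over parental GI50.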

NCI-H522 = assay: Antitumor activity against human NCI-H522 cells; summary of the method: as §1
OVCAR-5 = assay: Antitumor activity against human OVCAR5 cells; summary of the method: as §1
LOX IMVI = assay: Antitumor activity against human LOXIMVI cells; summary of the method: as §1
A549 = assay: Antitumor activity against human A549 cells; summary of the method: as §1
ACHN = assay: Antitumor activity against human ACHN cells; summary of the method: as §1
RXF 393 = assay: Antitumor activity against human RXF393 cells; summary of the method: as §1
OVCAR-8 = assay: Antitumor activity against human OVCAR8 cells; summary of the method: as §1
A498 = assay: Antitumor activity against human A498 cells; summary of the method: as §1
MDA-MB-435 = assay: Antitumor activity against human MDA-MB-435 cells; summary of the method: as §1
[2] = Antitumor activity against human […] cells; summary of the method: as §1
SK-MEL-5 = assay: Antitumor activity against human SKMEL5 cells; summary of the method: as §1
CCRF-CEM [3] = assay: Resistance index, Ratio of GI50 for human vinblastine-resistant CEM cells to GI50 for human CEM cells
U-251 = assay: Antitumor activity against human U251 cells; summary of the method: as §2
MCF7 = assay: Antitumor activity against human MCF7 cells; summary of the method: as §1
SF-295 = assay: Antitumor activity against human SF295 cells; summary of the method: as §1
NCI-H23 = assay: Antitumor activity against human NCI-H23 cells; summary of the method: as §1
SK-OV-3 = assay: Antitumor activity against human SKOV3 cells; summary of the method: as §1
Hs-578T = assay: Antitumor activity against human HS578T cells; summary of the method: as §1
MOLT-4 = assay: Antitumor activity against human MOLT4 cells; summary of the method: as §1
HOP-62 = assay: Antitumor activity against human HOP62 cells; summary of the method: as §1
HCC 2998 = assay: Antitumor activity against human HCC2998 cells; summary of the method: as §1
SR = assay: Antitumor activity against human SR cells; summary of the method: as §2
SF-268 [4] = assay: Antitumor activity against human SF268 cells; summary of the method: as §1
UACC-62 = assay: Antitumor activity against human UACC62 cells; summary of the method: as §2
SF-539 = assay: Antitumor activity against human SF539 cells; summary of the method: as §1
KM12 = assay: Antitumor activity against human KM12 cells; summary of the method: as §1
NCI-H460 = assay: Cell viability against human NCI-H460 cells at 10 uM
SF-268 [5] = assay: Cell viability against human SF268 cells at 10 uM
M14 = assay: Antitumor activity against human M14 cells; summary of the method: as §1
IGROV-1 = assay: Antitumor activity against human IGROV1 cells; summary of the method: as §1
RPMI-8226 = assay: Antitumor activity against human RPMI8226 cells; summary of the method: as §1
HCT-116 = assay: Antitumor activity against human HCT116 cells; summary of the method: as §1
[6] = read-out: Log LC50 (the source's name) (converted)

## Cc1cccc2c1[nH]c(=O)c1c3ccccc3cn21
OVCAR-4
  GI50: 6.76 µM
  LC50 (50% net cell kill): > 100 µM
OVCAR-4; read-out: pTGI (converted)
  TGI: > 100 µM
HOP-92
  GI50: 3.98 µM
  LC50: > 100 µM
HOP-92; read-out: pTGI (converted)
  TGI: 32.4 µM
T47D
  GI50: 11.5 µM
  LC50: > 100 µM
T47D; read-out: pTGI (converted)
  TGI: 49 µM
SNB-19
  GI50: 15.5 µM
SNB-19; [6]
  CC50: > 100 µM
SNB-19; read-out: pTGI (converted)
  TGI: 47.9 µM
SK-MEL-28
  GI50: 6.92 µM
SK-MEL-28; [6]
  CC50: > 100 µM
SK-MEL-28; read-out: pTGI (converted)
  TGI: > 100 µM
CAKI-1
  GI50: 2.19 µM
  LC50: > 100 µM
CAKI-1; read-out: pTGI (converted)
  TGI: 8.71 µM
UACC-257
  GI50: 16.6 µM
  LC50: > 100 µM
UACC-257; read-out: pTGI (converted)
  TGI: 93.3 µM
CCRF-CEM [1]
  GI50: 3 µM
NCI-H522
  GI50: 6.46 µM
NCI-H522; [6]
  CC50: > 100 µM
NCI-H522; read-out: pTGI (converted)
  TGI: 64.6 µM
OVCAR-5
  GI50: 17.8 µM
  LC50 (50% net cell death): > 100 µM
OVCAR-5; read-out: pTGI (converted)
  TGI: 66.1 µM
LOX IMVI
  GI50: 6.17 µM
  LC50 (50% net cell kill): 42.7 µM
LOX IMVI; read-out: pTGI (converted)
  TGI: 18.2 µM
A549
  GI50: 5.01 µM
A549; [6]
  CC50: > 100 µM
A549; read-out: pTGI (converted)
  TGI: > 100 µM
ACHN
  GI50: 4.07 µM
  LC50 (50% net cell kill): > 100 µM
ACHN; read-out: pTGI (converted)
  TGI: 22.4 µM
RXF 393
  GI50: 9.12 µM
RXF 393; [6]
  CC50: > 100 µM
RXF 393; read-out: pTGI (converted)
  TGI: 38 µM
OVCAR-8
  GI50: 3.55 µM
  LC50 (50% net cell death): > 100 µM
OVCAR-8; read-out: pTGI (converted)
  TGI: > 100 µM
A498
  GI50: 16.2 µM
A498; [6]
  CC50: > 100 µM
A498; read-out: pTGI (converted)
  TGI: 41.7 µM
MDA-MB-435
  GI50: 3.16 µM
  LC50 (50% net cell death): 95.5 µM
MDA-MB-435; read-out: pTGI (converted)
  TGI: 11.5 µM
[2]
  GI50: 2.4 µM
  LC50: > 100 µM
[2]; read-out: pTGI (converted)
  TGI: 17.4 µM
SK-MEL-5
  GI50: 11.7 µM
  LC50: 49 µM
SK-MEL-5; read-out: pTGI (converted)
  TGI: 24 µM
CCRF-CEM [3]
  RatioGI50: 1.04
U-251
  GI50: 6.61 µM
U-251; [6]
  CC50: 45.7 µM
U-251; read-out: pTGI (converted)
  TGI: 19.5 µM
MCF7
  GI50: < 0.01 µM
  LC50 (50% net cell kill): 39.8 µM
MCF7; read-out: pTGI (converted)
  TGI: 12.6 µM
SF-295
  GI50: 2.63 µM
SF-295; [6]
  CC50: > 100 µM
SF-295; read-out: pTGI (converted)
  TGI: 25.1 µM
NCI-H23
  GI50: 17.4 µM
  LC50 (50% net cell kill): 87.1 µM
NCI-H23; read-out: pTGI (converted)
  TGI: 38.9 µM
SK-OV-3
  GI50: 27.5 µM
  LC50 (50% net cell kill): > 100 µM
SK-OV-3; read-out: pTGI (converted)
  TGI: > 100 µM
Hs-578T
  GI50: 21.9 µM
Hs-578T; [6]
  CC50: > 100 µM
Hs-578T; read-out: pTGI (converted)
  TGI: 64.6 µM
MOLT-4
  GI50: 1.82 µM
  LC50: 20.9 µM
MOLT-4; read-out: pTGI (converted)
  TGI: 5.62 µM
HOP-62
  GI50: 3.55 µM
  LC50 (50% net cell death): 51.3 µM
HOP-62; read-out: pTGI (converted)
  TGI: 15.1 µM
HCC 2998
  GI50: 4.57 µM
  LC50: 40.7 µM
HCC 2998; read-out: pTGI (converted)
  TGI: 16.2 µM
SR
  GI50: 1.55 µM
  LC50: 12.6 µM
SR; read-out: pTGI (converted)
  TGI: 4.17 µM
SF-268 [4]
  GI50: 3.02 µM
SF-268 [4]; [6]
  CC50: 75.9 µM
SF-268 [4]; read-out: pTGI (converted)
  TGI: 8.51 µM
UACC-62
  GI50: 6.92 µM
  LC50: 95.5 µM
UACC-62; read-out: pTGI (converted)
  TGI: 28.2 µM
SF-539
  GI50: 3.89 µM
  LC50 (50% net cell kill): 40.7 µM
SF-539; read-out: pTGI (converted)
  TGI: 15.8 µM
KM12
  GI50: 3.39 µM
  LC50 (50% net cell death): > 100 µM
KM12; read-out: pTGI (converted)
  TGI: 22.9 µM
NCI-H460
  Activity: 2%
SF-268 [5]
  Activity: 55%
M14
  GI50: 12.6 µM
M14; [6]
  CC50: 77.6 µM
M14; read-out: pTGI (converted)
  TGI: 30.9 µM
IGROV-1
  GI50: 3.72 µM
IGROV-1; [6]
  CC50: > 100 µM
IGROV-1; read-out: pTGI (converted)
  TGI: > 100 µM
RPMI-8226
  GI50: 2 µM
RPMI-8226; [6]
  CC50: 60.3 µM
RPMI-8226; read-out: pTGI (converted)
  TGI: 7.08 µM
HCT-116
  GI50: 2.69 µM
  LC50: 33.9 µM
HCT-116; read-out: pTGI (converted)
  TGI: 11.7 µM

Source: ChEMBL document CHEMBL1144782, “Isoindolo[2,1-a]quinoxaline derivatives, novel potent antitumor agents with dual inhibition of tubulin polymerization and topoisomerase I” (2008)
